In assay [1] the test system is HeLa. Put plainly: Induction of apoptosis in human HeLa cells assessed as total cells at early apoptotic stage at 2.5 uM after 24 hrs by Annexin-V-FITC/propidium iodide staining based flow cytometry (reference value: 0.04%). Format: functional. The method in brief:
(§1)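 Hela cells seeded at 10^6 per well and stabilized 24 h at 37 °C, 5% CO2. Then treated 24 h at 2.5, 5.0 or 7.5 μM, DMSO negative control. Cells washed in cold PBS, resuspended at 1×10^6 cells/mL in cold binding buffer, stained with annexin V-FITC then PI for 15 min in dark, analysed by flow cytometry.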
Background: Flow cytometry measures light scatter and fluorescence of single cells or particles in a stream.

The test system of assay [2] is HeLa. Put plainly: Cell cycle arrest in human HeLa cells assessed as accumulation at S phase at 5 uM after 24 hrs by propidium iodide staining based flow cytometry (reference value: 18.92%). Type of assay: functional.
In assay [3] the test system is HeLa. Put plainly: Cell cycle arrest in human HeLa cells assessed as accumulation at G2 phase at 5 uM after 24 hrs by propidium iodide staining based flow cytometry (reference value: 24.36%). Format: functional.
Assay [4] concerns HeLa. In words: Cell cycle arrest in human HeLa cells assessed as accumulation at G1 phase at 7.5 uM after 24 hrs by propidium iodide staining based flow cytometry (reference value: 56.72%). Format: functional.
For assay [5], the system named is HeLa. In words: Induction of apoptosis in human HeLa cells after 24 hrs by Annexin-V-FITC/propidium iodide staining based flow cytometry. Format: functional, cell-based. The method in brief: as §1
Assay [6] has as its system HeLa. In words: Cytotoxicity against human HeLa cells assessed as growth inhibition at 10 uM after 72 hrs by SRB assay relative to control. Type of assay: functional. The following applies: read-out: GI. The method in brief: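 SRB single-dose screen at 10 μM on 293T, A549, Hela and MCF-7 cells. Results reported as percent inhibitory ratio (mean ± SD).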
Assay [7] relates to HeLa. In words: Induction of apoptosis in human HeLa cells assessed as total cells at late apoptotic stage at 2.5 uM after 24 hrs by Annexin-V-FITC/propidium iodide staining based flow cytometry (reference value: 0.03%). Format: functional. A digest of the protocol:
as §1

The next assay has as its system HEK-293T. In words: Cytotoxicity against human 293T cells after 72 hrs by SRB assay. Format: cell-based. The method in brief:
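SRB assay on 293T, A549, Hela and MCF-7 cells, with cisplatin as reference control. IC50 calculated for each compound from triplicate assays.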
Background: In SRB staining, fixed cells bind dye roughly in proportion to their protein.

The subject of assay [8] is HeLa. Put plainly: Induction of apoptosis in human HeLa cells assessed as total cells at viable stage at 5 uM after 24 hrs by Annexin-V-FITC/propidium iodide staining based flow cytometry (reference value: 96.16%). Format: functional. A digest of the protocol:
as §1

In assay [9] the test system is HeLa. In words: Induction of apoptosis in human HeLa cells assessed as apoptotic body formation at 7.5 uM after 48 hrs by Hoechst 33342 staining based fluorescence microscopic method. Type of assay: functional, cell-based. The method in brief:
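Hela cells seeded at 10^6 per well on cover slips and incubated 16 h. Then exposed 48 h at 2.5, 5.0 or 7.5 μM, DMSO negative control. Cells fixed in 4% paraformaldehyde for 15 min, washed in PBS, stained with Hoechst 33342 for 10 min. Nuclear morphology viewed by fluorescence microscopy, ex 350 nm / em 460 nm.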

Assay [10] deals with HeLa. Put plainly: Induction of apoptosis in human HeLa cells assessed as gated cells at late apoptotic stage at 7.5 uM after 24 hrs by Annexin-V-FITC/propidium iodide staining based flow cytometry (reference value: 0.03%). Type of assay: functional. A digest of the protocol:
as §1

For assay [11], the system named is HeLa. Put plainly: Induction of apoptosis in human HeLa cells assessed as gated cells at late apoptotic stage at 2.5 uM after 24 hrs by Annexin-V-FITC/propidium iodide staining based flow cytometry (reference value: 0.03%). Type of assay: functional. A digest of the protocol: as §1
The test system of assay [12] is HeLa. In words: Induction of apoptosis in human HeLa cells assessed as gated cells at late apoptotic stage at 5 uM after 24 hrs by Annexin-V-FITC/propidium iodide staining based flow cytometry (reference value: 0.03%). Format: functional. A digest of the protocol: as §1
Assay [13] concerns HeLa. Put plainly: Induction of apoptosis in human HeLa cells assessed as gated cells at viable stage at 5 uM after 24 hrs by Annexin-V-FITC/propidium iodide staining based flow cytometry (reference value: 99.88%). Format: functional. The method in brief:
as §1

Assay [14] has as its system HeLa. In words: Cell cycle arrest in human HeLa cells assessed as accumulation at S phase after 24 hrs by propidium iodide staining based flow cytometry. Type of assay: functional.
The subject of assay [15] is HeLa. In words: Cell cycle arrest in human HeLa cells assessed as accumulation at S phase at 7.5 uM after 24 hrs by propidium iodide staining based flow cytometry (reference value: 18.92%). Format: functional.

Active and inactive are the calls of the source. No cut-off for these calls is given here.

Regarding `CCNCc1cn(-c2ccccc2)nc1C1=CC[C@H]2[C@@H]3CC=C4C[C@@H](O)CC[C@]4(C)[C@H]3CC[C@]12C`, the Activity in the assay with HeLa [1] was 0.58%; in the assay on HeLa [2], 24.34%; with HeLa [3], 22.53%; in the assay on HeLa [4], 49.92%; in the assay on HeLa [5], “Dose-dependent effect”; in the assay with HeLa [7], 0.16%. The Activity with HeLa [8] is 80.32%; with HeLa [10] it was 1.01%; in the assay on HeLa [11], 0.16%; in the assay with HeLa [12] it was 0.36%; in the assay with HeLa [13], 93.44%; with HeLa [14] it was “Dose-dependent effect”. Also, the Activity with HeLa [15] is 24.77%. The inhibition of growth at 10 µM with HeLa [6] amounted to 92.8%. Moreover, it took 870 nM to reach half-maximal inhibition in the assay with HEK-293T (IC50). The outcome in the assay with HeLa [9] was Active.
